# mIAP activ – activators of mouse IAP, primary screen, biochemical, luminescence, uHTS. muIAP, CDP-Star luminescence, 30 min; active compounds read high; 1 = vehicle-only enzyme signal, 0 = enzyme-free wells. hit rate 0.24% among 330,000. activation factor at 10 µM. AID 2805, 2010. intestinal alkaline phosphatase [Mus musculus];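 active = activation factor of at least 2 at 20 µM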
#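 also added = chemiluminescent substrate CDP-Star | test system = mouse IAP enzyme | signal = chemiluminescence readout | compound = DMSO-dissolved test compounds | incubation = 30 min at room temperature | benchmarks = DMSO wells, no-enzyme wells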
# hIAP block – human IAP inhibitors, primary screen, biochemical, luminescence, uHTS; Intestinal-type alkaline phosphatase (Homo sapiens), P09923; purified IAP, CDP-Star luminescence, 30 min; inhibition, % at 10 µM; hit rate 0.12% among 330,000; AID 2544, 2010;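 active = inhibition reaching a set limit with compound at 10 µM in the primary screen, cut at about 35% in these data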;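 note: plate controls were DMSO wells with enzyme for no effect and no-enzyme buffer wells for full effect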
# Target sequence (P09923 whole entry, looked up): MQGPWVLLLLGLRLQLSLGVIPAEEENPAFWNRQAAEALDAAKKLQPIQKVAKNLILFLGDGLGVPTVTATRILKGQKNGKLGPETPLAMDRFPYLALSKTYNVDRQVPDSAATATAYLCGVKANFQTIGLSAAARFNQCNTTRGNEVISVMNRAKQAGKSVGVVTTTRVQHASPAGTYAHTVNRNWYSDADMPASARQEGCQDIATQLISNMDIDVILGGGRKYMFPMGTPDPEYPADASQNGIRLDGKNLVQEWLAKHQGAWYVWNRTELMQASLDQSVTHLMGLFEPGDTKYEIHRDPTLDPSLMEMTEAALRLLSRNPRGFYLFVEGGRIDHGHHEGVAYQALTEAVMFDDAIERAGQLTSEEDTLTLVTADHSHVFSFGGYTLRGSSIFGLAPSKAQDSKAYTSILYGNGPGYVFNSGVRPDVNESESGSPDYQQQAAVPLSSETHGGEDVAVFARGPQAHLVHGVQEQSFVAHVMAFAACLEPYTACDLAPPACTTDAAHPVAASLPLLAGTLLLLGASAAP
# hIAP activ – human IAP activators, primary screen, biochemical, luminescence, uHTS | Intestinal-type alkaline phosphatase (Homo sapiens), P09923 | purified human IAP, CDP-Star luminescence, 30 min; active compounds read high; 1 = vehicle-only enzyme, 0 = enzyme-free background | activation factor at 10 µM | hit rate 0.16% among 330,000 | AID 2524, 2010;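 active = activation factor of the enzyme at least 2-fold when tested at 20 µM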
# bIAP inhibitor – bovine intestinal alkaline phosphatase inhibitors, primary screen, selectivity assay for TNAP inhibitor project, biochemical, bovine IAP, CDP-star luminescence | alkaline phosphatase, intestinal [Bos taurus] | purified bovine IAP, 30 min | inhibition, % at 20 µM | 190,000 tested, under 10 active;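 active = over 50% inhibition of intestinal alkaline phosphatase at 20 µM in the single-dose screen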
#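 test system = bovine IAP enzyme | medium = DEA buffer 100 mM, pH 9.8, with MgCl2 1.0 mM, ZnCl2 0.02 mM | detection = luminescence | dosing = single compound dose of 20 µM, 2% DMSO final | incubation = 30 min reaction at room temperature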
# bIAP activator – bovine intestinal alkaline phosphatase activators, primary screen, biochemical, bovine IAP, CDP-star luminescence | alkaline phosphatase, intestinal [Bos taurus] | purified bovine IAP, 30 min; active compounds read high; fold of DMSO-control signal, blank-subtracted | activation factor at 20 µM | hit rate 0.17% among 200,000 | AID 1016, 2008;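 active = activation factor of 2 or more at 20 µM, a signal rise over negative controls twice the positive control's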
# mIAP block – inhibitors of mouse IAP, primary screen, biochemical, luminescence, uHTS; purified mouse IAP, CDP-Star luminescence, 30 min; hit rate 0.2% among 330,000; intestinal alkaline phosphatase [Mus musculus]; inhibition, % at 10 µM;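 active = inhibition of at least 40% at 10 µM in the primary screen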;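 note: plate controls were DMSO with enzyme for no effect and no enzyme wells for full effect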
# hIAP act conf – human IAP activators, confirmation, biochemical, luminescence, single concentration, uHTS hits | shares compounds with hIAP activ | purified IAP, CDP-Star luminescence, 30 min; active compounds read low | activation (%Activity, negative = activation), % at 8.3 µM | hit rate 10% among 880;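 active = at least twofold enzyme activation in any of six single-dose repeats, which the averaged readout prints as negative percent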
# * = called active by the depositor; . = no result given. Compounds with a hit are over-represented: about 0.72% of the library has one in this group of screens.
SMILES,mIAP activ,hIAP block,hIAP activ,bIAP inhibitor,bIAP activator,mIAP block,hIAP act conf
CCNC(=S)NNC(=O)CSc1nc2ccccc2n1C,0.91,5,0.95,.,.,9,.
COc1ccc(C(=O)NC(C)C2CC3CCC2C3)c(OC)c1 (stereo unspecified),1,0,1,.,.,-1,.
CCCCCCN1C=CC(=C/C=C(\C#N)C(=O)OCC)C=C1,0.64,44*,0.56,42,0.6,36,-27
C[C@H](NC(=O)c1ccccc1)C(=O)N1CCC2(CC1)NCCc1[nH]cnc12,0.97,-7,1.1,.,.,3,.
CN(C(=O)C1CCC(=O)N(Cc2ccccc2F)C1)C1CCOCC1 (stereo unspecified),1,4,0.96,.,.,-3,.
CC(=O)N/N=C/c1cc(C(C)C)cc(/C=N/NC(C)=O)c1O,0.89,-154,2.5*,-43,1.4,11,-11
CCCCCc1c(C)nc(Nc2nc(C)c3cc(OC)ccc3n2)[nH]c1=O,0.81,-111,2.1*,-57,1.6,19,17
COc1cccc(/C=N/Nc2nc(-c3cccnc3)nc3ccccc23)c1,0.98,58*,0.42,.,.,2,0
CCc1ccc(-n2c(SCC(=O)Nc3cc(C)[nH]n3)nc3[nH]ncc3c2=O)cc1,0.94,-118,2.2*,-63,1.6,6,-5
Oc1ccc(/C=N/Nc2ncnc3nc[nH]c23)cc1,0.77,-45,1.4,.,.,23,.
Cn1nnnc1SCC(=O)Nc1ccccc1-c1ccccc1,0.93,38*,0.62,9,0.9,8,-2
Cc1cc(OCC(=O)Nc2ncn[nH]2)ccc1Cl,1,-101,2*,.,.,-4,-87*
CCOc1ccc(CC(=O)NNC(=S)NC2CCCCC2)cc1OCC,1,-110,2.1*,6,0.9,-2,-80*
Cn1c(=O)[nH]c(=O)c2c1nc(NCCCO)n2Cc1ccc(F)cc1,1,-13,1.1,4,1,-4,.
COc1ccc(OC)c(NC(=O)c2cc(-c3ccc(C)cc3O)n[nH]2)c1,1,-116,2.2*,-37,1.4,-4,-36
COc1ccc(CCNC(=O)C/C(C)=N/NC(=O)c2ccc([N+](=O)[O-])cc2Cl)cc1OC,0.92,0,1,.,.,8,.
CCOC(=O)Cn1cnc2c(cnn2-c2ccccc2)c1=O,1,-4,1,.,.,-3,.
COc1cc(/C=C2/CCC/C(=C\c3cc(O)c(OC)c(Cl)c3)C2=O)cc(Cl)c1O,0.64,40*,0.6,.,0.4,36,2
Cc1cc(C)cc(SCc2noc(C(=O)NCC3CCCO3)c2C(=O)O)c1 (stereo unspecified),1,-5,1.1,6,0.9,-2,.
Cc1cc(N2C(=O)C3CCC(c4ccccc4)CC3C2=O)no1 (stereo unspecified),0.94,3,0.97,2,1,6,.
COc1cc(C(=O)Nc2nc3ccccc3[nH]2)ccc1OC(F)F,1,-20,1.2,.,.,0,.
Cc1ccc(C)c(NC(=O)CCC(=O)N/N=C/c2ccc[nH]2)c1,0.64,9,0.91,8,0.9,36,.
CCOc1c(Br)cc(/C=C(\C#N)C(=O)NC2CC2)cc1OC,0.99,41*,0.59,.,.,1,5
O=C(N/N=C/c1ccc(-c2ccccc2[N+](=O)[O-])o1)c1cncc(Br)c1,0.8,-4,1,-268,3.7*,20,.
Cn1c(=O)c(C(=O)c2ccc(S(C)(=O)=O)c(Cl)c2Cl)c(O)c2ccccc21,1,4,0.96,.,.,0,.
SMILES,mIAP activ,hIAP block,hIAP activ,bIAP inhibitor,bIAP activator,mIAP block,hIAP act conf
CCC1(c2ccc(F)cc2)NC(=O)N(CC(=O)c2cc(C)n(C3CC3)c2C)C1=O (stereo unspecified),1.1,-5,1.1,.,.,-6,.
CN(Cc1ccccc1)C(=O)c1ccc(NC(=O)Cc2cccc(NC(=O)C3CCN(C(=O)C4CCCC4)CC3)c2)cc1,1.4,-4,1,.,.,-42,.
Cc1ccc(C(=O)NNC(=O)c2n[nH]c(=O)c3ccccc23)cc1C,0.84,-118,2.2*,.,.,16,-41
O=C(O)COn1c(-c2ccc(Cl)cc2)nc2ccc(Cl)cc21,0.96,-116,2.2*,7,0.9,4,27
C[C@@H]1CN([C@H](C)CO)C(=O)c2cc(NC(=O)Nc3ccc(C(F)(F)F)cc3)ccc2O[C@H]1CN(C)S(=O)(=O)c1cccs1,1.7,0,1,.,.,-69,.
CC(C)(C)c1ccc(C(=O)Nc2ncn[nH]2)cc1,1.1,-57,1.6,-21,1.2,-7,.
Cc1cc(=O)[nH]c(-n2[nH]c3c(c2=O)CCCC3)n1,0.81,-133,2.3*,-49,1.5,19,56
O=C(NCc1ccco1)c1nc2c(nnn2Cc2cccc(Cl)c2)c(=O)[nH]1,1.1,-24,1.2,-3,1,-9,.
Cc1c(C(=O)N2CC(C)OC(C)C2)[nH]c2ccc(Br)cc12 (stereo unspecified),0.94,3,0.97,.,.,6,.
COc1ccc(-n2nc3c(N4CCC(C(=O)NCc5cccc(C)c5)CC4)nnc(C)c3c2C)cc1,1.3,-121,2.2*,.,.,-27,-42
COc1ccc(S(=O)(=O)N(C)C[C@H]2Oc3c(NC(=O)NC(C)C)cccc3C(=O)N([C@H](C)CO)C[C@@H]2C)cc1,1,7,0.93,.,.,-1,.
CC(=O)Nc1ccc(S(=O)(=O)NCC(=O)NNC(=O)COc2c(C)cccc2C)cc1,0.59,-83,1.8,.,.,41*,.
Cn1cc(C(=O)N2CCc3ccccc32)cn1,0.87,-111,2.1*,10,0.9,13,2
COc1cc(/C=C/C(=O)O)cc(S(=O)(=O)Nc2ccccc2C(=O)NCc2ccco2)c1OC,1.1,-7,1.1,.,.,-6,.
CN1CCC(=NNC(=O)C(=O)NC(C)(C)C)CC1,0.91,4,0.96,-276,3.8*,9,.
CCc1ccc(-c2cc(C(=O)N/N=C/c3ccccn3)[nH]n2)cc1,1,-72,1.7,-1,1,-3,.
Cc1ccnc(NC(=O)CNC(=O)c2ccccc2Br)c1,0.95,-25,1.3,.,.,4,.
COCc1cc(=O)[nH]c(Nc2nc3ccc(C)cc3o2)n1,0.98,-108,2.1*,-23,1.2,2,-22
FC(F)Oc1ccc(NC(=S)NCc2ccccc2)cc1Cl,2.2*,-19,1.2,19,0.8,-124,.
COC(=O)[C@@H](NCc1cccc(CN([C@H](C(=O)OC)C(C)C)S(C)(=O)=O)c1)C(C)C,1,-21,1.2,.,.,-1,.
Cc1ccc(S(=O)(=O)NCCC(=O)NNC(=O)COc2ccc(Br)cc2)cc1C,1.1,-148,2.5*,.,.,-6,41
CCCn1c(N/N=C(C)\C=C\c2ccccc2)nc2c1c(=O)[nH]c(=O)n2C,1.1,-125,2.3*,-101,2*,-14,-28
C=CCN1C=CC(=CC=C(C#N)C#N)C=C1,0.69,35*,0.65,.,.,31,-4

# Screens from PubChem BioAssay.
